Active and inactive are the calls of the source. No cut-off for these calls is given here.
Tests used:
MCF7 = experiment: Antiproliferative activity against human MCF7 cells assessed as growth inhibition incubated for 72 hrs by MTT assay; type: functional
HOP-92 = experiment: Antiproliferative activity against human HOP-92 cells assessed as growth inhibition incubated for 72 hrs by MTT assay; type: functional
BT-549 = experiment: Antiproliferative activity against human BT-549 cells assessed as growth inhibition incubated for 72 hrs by MTT assay; type: functional
A549 [1] = experiment: Induction of apoptosis in human A549 cells assessed as increase in apoptotic cells incubated for 48 hrs by annexin V-FITC and PI staining based flow cytometric analysis; type: functional, cell-based; conditions: dose 1-5 µM
Outline: (§1)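 Cells exposed to several concentrations for 48 h, then stained with annexin V-FITC and PI and read by flow cytometry (FL1/FL3). Apoptotic cells = annexin V-positive plus annexin V/PI double-positive. Mean of three independent experiments.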

LOX IMVI = experiment: Antiproliferative activity against human LOX IMVI cells assessed as growth inhibition incubated for 72 hrs by MTT assay; type: functional
KM12 = experiment: Antiproliferative activity against human KM12 cells assessed as growth inhibition incubated for 72 hrs by MTT assay; type: functional
VL51 [2] = experiment: Antiproliferative activity against human VL51 cells assessed as cell growth inhibition measured after 72 hrs by MTT assay; type: functional, cell-based; conditions: VL51, 72 h
Outline: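 Lymphoma cells grown in RPMI-1640 with 20% FBS, seeded at 5,000–10,000 cells/well by doubling time. Doses 0–10 μM, 1:2 serial dilution, DMSO ≤0.1%, 72 h at 37 °C, 5% CO2. MTT (5 mg/mL stock) added for 4 h, SDS lysis, A570 read against medium-only blanks. IC50 from triplicate assays.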

VL51 [3] = experiment: Induction of apoptosis in human VL51 cells assessed as increase in apoptotic cells incubated for 48 hrs by annexin V-FITC and PI staining based flow cytometry analysis; type: functional, cell-based; conditions: dose 1-5 µM; outline: as §1
SF-539 = experiment: Antiproliferative activity against human SF-539 cells assessed as growth inhibition incubated for 72 hrs by MTT assay; type: functional
SN12C = experiment: Antiproliferative activity against human SN12C cells assessed as growth inhibition incubated for 72 hrs by MTT assay; type: functional
IGROV-1 = experiment: Antiproliferative activity against human IGROV-1 cells assessed as growth inhibition incubated for 72 hrs by MTT assay; type: functional
VL51 [4] = experiment: Induction of cell cycle arrest in human VL51 cells assessed as accumulation of cells at G2/M phase at 1 uM incubated for 24 hrs by PI staining based flow cytometry analysis; type: functional
Outline: (§2)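 Seeding in 6-well plates, 2 mL medium: A549 5×10^4, CCRF-CEM 2.5×10^5, VL51 2.0×10^5. 24 h treatment, A549 detached with trypsin-EDTA. Cells fixed in 70% ice-cold ethanol, PI-labelled, analysed by flow cytometry. Mean of two independent experiments.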

VL51 [5] = experiment: Induction of cell cycle arrest in human VL51 cells assessed as increase in mitotic cells at 1 uM incubated for 24 hrs by PI staining based flow cytometry analysis (reference value: 1.5%); type: functional
U-251 = experiment: Antiproliferative activity against human U-251 cells assessed as growth inhibition incubated for 72 hrs by MTT assay; type: functional
OVCAR-8 = experiment: Antiproliferative activity against human OVCAR-8 cells assessed as growth inhibition incubated for 72 hrs by MTT assay; type: functional
UACC-62 = experiment: Antiproliferative activity against human UACC-62 cells assessed as growth inhibition incubated for 72 hrs by assay; type: functional
NCI/ADR-RES = experiment: Antiproliferative activity against human NCI-ADR-RES cells assessed as growth inhibition incubated for 72 hrs by MTT assay; type: functional
[6] = Antiproliferative activity against human HBL1 cells assessed as reduction in cell proliferation at 1 uM measured after 72 hrs by MTT assay relative to control; type: functional; set-up: scale not given: the % may be the effect or the level left
Outline: (§3)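 Single-dose screen at 1 μM for 72 h at 37 °C, 5% CO2 (DMSO ≤0.1%). Cells in RPMI-1640 with 20% FBS, seeded at 5,000–10,000 cells/well. MTT added for 4 h, SDS lysis, A570 read with medium-only blanks. Percent proliferation relative to untreated cells, run in triplicate.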

[7] = Antiproliferative activity against human MINO cells assessed as cell growth inhibition measured after 72 hrs by MTT assay; type: functional, cell-based
Outline: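 Lymphoma cells in RPMI-1640 with 20% FBS, seeded at 5,000–10,000 cells/well depending on doubling time. Exposed for 72 h at 37 °C, 5% CO2 to a 1:2 serial dilution from 0 to 10 μM (DMSO ≤0.1%). MTT from a 5 mg/mL stock was added for 4 h, cells were lysed with 25% SDS, and A570 was read against medium-only blanks. IC50 from triplicate assays.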

UO-31 = experiment: Antiproliferative activity against human UO-31 cells assessed as growth inhibition incubated for 72 hrs by MTT assay; type: functional
[8] = Antiproliferative activity against human MINO cells assessed as reduction in cell proliferation at 1 uM measured after 72 hrs by MTT assay relative to control; type: functional; set-up: scale not given: the % may be the effect or the level left; outline: as §3
786-0 = experiment: Antiproliferative activity against human 786-0 cells assessed as growth inhibition incubated for 72 hrs by MTT assay; type: functional
SF-268 = experiment: Antiproliferative activity against human SF-268 cells assessed as growth inhibition incubated for 72 hrs by MTT assay; type: functional
Tubulin = experiment: Inhibition of tubulin assembly (unknown origin); type: protein-complex assay, Homo sapiens
SK-OV-3 = experiment: Antiproliferative activity against human SK-OV-3 cells assessed as growth inhibition incubated for 72 hrs by MTT assay; type: functional
HCT-15 = experiment: Antiproliferative activity against human HCT-15 cells assessed as growth inhibition incubated for 72 hrs by MTT assay; type: functional
A549 [9] = experiment: Induction of cell cycle arrest in human A549 cells assessed as reduction in accumulation of cells at S phase at 1 uM incubated for 24 hrs by PI staining based flow cytometry analysis; type: functional; outline: as §2
VL51 [10] = experiment: Induction of cell cycle arrest in human VL51 cells assessed as accumulation of cells at M phase by measuring p-Histone H3 positive cells incubated for 24 hrs by PI staining based flow cytometry analysis; type: functional; conditions: dose 0.5-1 µM
Hs-578T = experiment: Antiproliferative activity against human Hs-578T cells assessed as growth inhibition incubated for 72 hrs by MTT assay; type: functional
K562 = experiment: Antiproliferative activity against human K562 cells assessed as growth inhibition incubated for 72 hrs by MTT assay; type: functional
SW-620 = experiment: Antiproliferative activity against human SW-620 cells assessed as growth inhibition incubated for 72 hrs by MTT assay; type: functional
NCI-H460 = experiment: Antiproliferative activity against human NCI-H460 cells assessed as growth inhibition incubated for 72 hrs by MTT assay; type: functional
HCC 2998 = experiment: Antiproliferative activity against human HCC 2998 cells assessed as growth inhibition incubated for 72 hrs by MTT assay; type: functional
CCRF-CEM = experiment: Induction of cell cycle arrest in human CCRF-CEM cells assessed as reduction in accumulation of cells at S phase at 1 uM incubated for 24 hrs by PI staining based flow cytometry analysis; type: functional; outline: as §2
VL51 [11] = experiment: Induction of cell cycle arrest in human VL51 cells assessed as reduction in accumulation of cells at S phase at 1 uM incubated for 24 hrs by PI staining based flow cytometry analysis; type: functional; outline: as §2

| SMILES | GI50 (MCF7) [µM] | GI50 (HOP-92) [µM] | GI50 (BT-549) [µM] | Activity (A549 [1]) | GI50 (LOX IMVI) [µM] | GI50 (KM12) [µM] | IC50 (VL51 [2]) [µM] | Activity (VL51 [3]) | GI50 (SF-539) [µM] | GI50 (SN12C) [µM] | GI50 (IGROV-1) [µM] | Activity (VL51 [4]) | Activity (VL51 [5]) [%] | GI50 (U-251) [µM] | GI50 (OVCAR-8) [µM] | GI50 (UACC-62) [µM] | GI50 (NCI/ADR-RES) [µM] | Activity [6] [%] | IC50 [7] [µM] | GI50 (UO-31) [µM] | further results |
| --- | --- | --- | --- | --- | --- | --- | --- | --- | --- | --- | --- | --- | --- | --- | --- | --- | --- | --- | --- | --- | --- |
| COc1ccc(Cn2cc3c(c2-c2cc(OC)c(OC)c(OC)c2)CCCc2cnoc2-3)cc1 | 0.44 | 1.27 | 0.48 | Dose-Dependent Effect | 0.99 | 0.69 | 0.4 | Dose-Dependent Effect | 0.7 | 4.6 | 0.56 | Active | ~18 | 4.47 | 4.3 | 0.91 | 0.54 | >50 | 0.9 | 0.92 | Activity [8]: >50%; GI50 (786-0): 0.67 µM; GI50 (SF-268): 4.72 µM; IC50 (Tubulin): > 20 µM; GI50 (SK-OV-3): 4.18 µM; GI50 (HCT-15): 0.48 µM; Activity (A549 [9]): Active; Activity (VL51 [10]): Dose-Dependent Effect; GI50 (Hs-578T): 1.54 µM; GI50 (K562): 0.42 µM; GI50 (SW-620): 0.47 µM; GI50 (NCI-H460): 0.5 µM; GI50 (HCC 2998): 1.61 µM; Activity (CCRF-CEM): Active; Activity (VL51 [11]): Active |
| COc1ccc(Cn2cc3c(c2-c2cc(OC)c(OC)c(OC)c2)CCCc2cnoc2-3)cc1N | 0.42 | 0.52 | 0.25 | Dose-Dependent Effect | 0.7 | 0.56 | 0.1 | Dose-Dependent Effect | 0.4 | 0.84 | 1.56 | Active | ~18 | 0.51 | 1.57 | 0.43 | 0.6 | >50 | 0.4 | 0.69 | Activity [8]: >50%; GI50 (786-0): 0.52 µM; GI50 (SF-268): 1.45 µM; IC50 (Tubulin): 18 µM; GI50 (SK-OV-3): 0.68 µM; GI50 (HCT-15): 0.53 µM; Activity (A549 [9]): Active; Activity (VL51 [10]): Dose-Dependent Effect; GI50 (Hs-578T): 0.4 µM; GI50 (K562): 0.39 µM; GI50 (SW-620): 0.43 µM; GI50 (NCI-H460): 0.4 µM; GI50 (HCC 2998): 1.66 µM; Activity (CCRF-CEM): Active; Activity (VL51 [11]): Active |
